Calls of active or inactive are those of the source. The calls are words filed in the database; no cut-off is given here.
Experiments:
[1] = molecular target: T1, Ectonucleotide pyrophosphatase/phosphodiesterase family member 1 (Homo sapiens) (UniProt P22413); experiment: Inhibition of human NPP1 expressed in COS7 cells assessed as production of p-nitrophenol using pnp-TMP as the substrate preincubated at 100 uM for 3 mins before substrate addition measured after 15 mins […]; assay type: cell-based; conditions: COS-7
T1 sequence (whole entry): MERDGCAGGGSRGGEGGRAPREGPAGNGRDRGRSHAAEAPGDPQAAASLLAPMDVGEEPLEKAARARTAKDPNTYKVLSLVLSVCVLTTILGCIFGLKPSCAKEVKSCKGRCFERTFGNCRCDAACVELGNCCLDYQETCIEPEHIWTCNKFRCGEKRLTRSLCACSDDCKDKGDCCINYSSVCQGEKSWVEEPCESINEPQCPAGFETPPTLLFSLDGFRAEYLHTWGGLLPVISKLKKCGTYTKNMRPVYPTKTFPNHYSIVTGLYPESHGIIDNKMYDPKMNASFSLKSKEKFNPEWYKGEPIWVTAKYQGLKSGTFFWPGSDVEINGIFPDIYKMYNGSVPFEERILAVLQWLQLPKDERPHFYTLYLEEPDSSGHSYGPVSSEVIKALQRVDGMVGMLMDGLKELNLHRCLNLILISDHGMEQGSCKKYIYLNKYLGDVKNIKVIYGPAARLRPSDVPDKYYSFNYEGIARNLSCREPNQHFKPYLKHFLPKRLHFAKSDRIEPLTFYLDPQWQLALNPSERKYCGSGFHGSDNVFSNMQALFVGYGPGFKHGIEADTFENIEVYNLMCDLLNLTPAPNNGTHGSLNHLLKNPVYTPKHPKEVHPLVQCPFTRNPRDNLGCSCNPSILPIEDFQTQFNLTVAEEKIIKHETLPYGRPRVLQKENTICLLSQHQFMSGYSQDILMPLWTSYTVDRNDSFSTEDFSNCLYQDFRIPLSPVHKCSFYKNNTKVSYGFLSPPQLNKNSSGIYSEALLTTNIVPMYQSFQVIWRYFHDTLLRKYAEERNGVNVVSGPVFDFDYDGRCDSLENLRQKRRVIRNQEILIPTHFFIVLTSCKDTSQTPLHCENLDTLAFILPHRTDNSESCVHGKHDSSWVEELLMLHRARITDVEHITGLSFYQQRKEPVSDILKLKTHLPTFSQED
In short: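 Crude extracts of COS-7 cells transiently transfected with human NPP1 or NPP3, preincubated 3 min at 37 °C in 1 mM CaCl2, 140 mM NaCl, 5 mM KCl, 50 mM Tris pH 8.5 with analogue at 100 μM. Reaction started with 100 μM pnp-TMP; p-nitrophenol at 410 nm after 15 min. Activity without analogue set as 100%. Mean ± SD of 3−6 experiments in triplicate.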

[2] = molecular target: T2, Ectonucleoside triphosphate diphosphohydrolase 2 (Homo sapiens) (UniProt Q9Y5L3); experiment: Inhibition of human NTPDase2 assessed as amount of inorganic phosphate released using ATP as the substrate preincubated at 100 uM for 3 mins before substrate addition after 15 mins by malachite green reagent method
T2 sequence (whole entry): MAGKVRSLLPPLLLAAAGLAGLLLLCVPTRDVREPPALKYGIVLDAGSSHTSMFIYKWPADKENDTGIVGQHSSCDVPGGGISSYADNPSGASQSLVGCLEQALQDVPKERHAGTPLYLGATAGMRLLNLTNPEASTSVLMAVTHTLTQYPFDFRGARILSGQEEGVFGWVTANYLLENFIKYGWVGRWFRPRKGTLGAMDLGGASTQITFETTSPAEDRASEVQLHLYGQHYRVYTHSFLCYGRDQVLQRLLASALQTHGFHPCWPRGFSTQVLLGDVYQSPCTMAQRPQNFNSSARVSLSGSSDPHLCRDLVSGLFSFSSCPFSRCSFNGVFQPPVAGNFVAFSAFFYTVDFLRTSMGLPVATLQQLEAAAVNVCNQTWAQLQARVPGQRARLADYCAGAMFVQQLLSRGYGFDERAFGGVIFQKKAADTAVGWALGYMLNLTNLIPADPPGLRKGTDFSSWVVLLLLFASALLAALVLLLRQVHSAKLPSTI
In short: (§1)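 Crude extracts of COS-7 cells transiently transfected with human NTPDase1, -2, -3 or -8, preincubated 3 min at 37 °C in Tris-Ringer medium pH 7.4 with analogue (final 100 μM). Started with 100 μM ATP, stopped after 15 min with malachite green; released Pi read at 630 nm. ATP alone set as 100%. Mean ± SD of 3−6 experiments in triplicate.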

[3] = molecular target: T3, Ectonucleoside triphosphate diphosphohydrolase 8 (Homo sapiens) (UniProt Q5MY95); experiment: Inhibition of human NTPDase8 assessed as amount of inorganic phosphate released using ATP as the substrate preincubated at 100 uM for 3 mins before substrate addition after 15 mins by malachite green reagent method; in short: as §1
T3 sequence (whole entry): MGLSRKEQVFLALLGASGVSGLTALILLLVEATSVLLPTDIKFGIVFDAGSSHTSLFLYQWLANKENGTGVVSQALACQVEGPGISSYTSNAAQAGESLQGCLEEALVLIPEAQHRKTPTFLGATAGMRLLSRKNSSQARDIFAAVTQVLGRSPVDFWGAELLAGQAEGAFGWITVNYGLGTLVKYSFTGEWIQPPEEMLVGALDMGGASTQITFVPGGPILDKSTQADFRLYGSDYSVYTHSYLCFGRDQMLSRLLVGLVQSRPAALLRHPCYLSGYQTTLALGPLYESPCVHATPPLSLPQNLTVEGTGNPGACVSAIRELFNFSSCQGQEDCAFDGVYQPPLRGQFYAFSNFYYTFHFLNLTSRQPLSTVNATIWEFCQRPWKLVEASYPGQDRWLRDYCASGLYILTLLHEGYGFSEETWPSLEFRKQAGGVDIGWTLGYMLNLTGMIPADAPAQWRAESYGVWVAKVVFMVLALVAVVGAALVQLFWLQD

[4] = molecular target: T4, Ectonucleoside triphosphate diphosphohydrolase 1 (Homo sapiens) (UniProt P49961); experiment: Inhibition of human NTPDase1 assessed as amount of inorganic phosphate released using ATP as the substrate preincubated at 100 uM for 3 mins before substrate addition after 15 mins by malachite green reagent method; in short: as §1
T4 sequence (whole entry): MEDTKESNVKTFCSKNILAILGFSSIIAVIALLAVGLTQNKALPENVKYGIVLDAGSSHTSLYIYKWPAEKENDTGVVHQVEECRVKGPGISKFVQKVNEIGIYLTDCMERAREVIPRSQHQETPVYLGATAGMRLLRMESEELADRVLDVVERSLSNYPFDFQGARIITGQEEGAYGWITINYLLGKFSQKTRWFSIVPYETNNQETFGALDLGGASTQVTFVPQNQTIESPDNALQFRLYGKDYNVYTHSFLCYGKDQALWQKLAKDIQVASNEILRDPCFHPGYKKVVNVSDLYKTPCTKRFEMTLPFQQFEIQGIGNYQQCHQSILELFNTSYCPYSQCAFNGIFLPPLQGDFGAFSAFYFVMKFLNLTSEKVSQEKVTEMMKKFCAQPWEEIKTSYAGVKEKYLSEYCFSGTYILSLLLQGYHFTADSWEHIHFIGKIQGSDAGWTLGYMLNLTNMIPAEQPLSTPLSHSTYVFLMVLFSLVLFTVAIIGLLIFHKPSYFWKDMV

[5] = molecular target: T5, Ectonucleoside triphosphate diphosphohydrolase 3 (Homo sapiens) (UniProt O75355); experiment: Inhibition of human NTPDase3 assessed as amount of inorganic phosphate released using ATP as the substrate preincubated at 100 uM for 3 mins before substrate addition after 15 mins by malachite green reagent method; in short: as §1
T5 sequence (whole entry): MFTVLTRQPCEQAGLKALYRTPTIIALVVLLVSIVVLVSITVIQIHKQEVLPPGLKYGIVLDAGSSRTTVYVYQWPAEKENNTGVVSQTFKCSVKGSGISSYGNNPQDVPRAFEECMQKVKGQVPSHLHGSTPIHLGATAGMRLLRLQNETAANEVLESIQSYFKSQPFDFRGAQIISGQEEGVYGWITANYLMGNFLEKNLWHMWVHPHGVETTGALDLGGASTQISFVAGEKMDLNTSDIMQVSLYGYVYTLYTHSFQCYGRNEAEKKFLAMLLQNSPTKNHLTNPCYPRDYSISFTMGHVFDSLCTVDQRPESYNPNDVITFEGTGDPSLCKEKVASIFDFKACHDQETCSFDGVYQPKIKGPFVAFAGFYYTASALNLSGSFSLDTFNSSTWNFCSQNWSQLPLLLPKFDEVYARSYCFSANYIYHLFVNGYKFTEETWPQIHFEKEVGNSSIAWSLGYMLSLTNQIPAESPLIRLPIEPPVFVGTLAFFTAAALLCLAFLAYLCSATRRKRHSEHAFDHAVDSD

[6] = molecular target: T1, Ectonucleotide pyrophosphatase/phosphodiesterase family member 1 (Homo sapiens); experiment: Inhibition of NPP1 in human HTB-85 cells assessed as production of p-nitrophenol using pnp-TMP at 100 uM measured after 20 mins by spectrophotometry; assay type: cell-based
In short: (§2)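 Intact osteocarcinoma HTB85 (SaOS-2) cells in 24-well plates, 0.5 mL incubation mixture, analogue and pnp-TMP each at 100 μM. After 20 min an aliquot was read for p-nitrophenol at 410 nm. Substrate alone set as 100%. Mean ± SD of three experiments in triplicate.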

[7] = molecular target: T6, Ectonucleotide pyrophosphatase/phosphodiesterase family member 3 (Homo sapiens) (UniProt O14638); experiment: Inhibition of NPP3 in human HTB-85 cells assessed as production of p-nitrophenol using pnp-TMP at 100 uM measured after 20 mins by spectrophotometry; assay type: cell-based; in short: as §2
T6 sequence (whole entry): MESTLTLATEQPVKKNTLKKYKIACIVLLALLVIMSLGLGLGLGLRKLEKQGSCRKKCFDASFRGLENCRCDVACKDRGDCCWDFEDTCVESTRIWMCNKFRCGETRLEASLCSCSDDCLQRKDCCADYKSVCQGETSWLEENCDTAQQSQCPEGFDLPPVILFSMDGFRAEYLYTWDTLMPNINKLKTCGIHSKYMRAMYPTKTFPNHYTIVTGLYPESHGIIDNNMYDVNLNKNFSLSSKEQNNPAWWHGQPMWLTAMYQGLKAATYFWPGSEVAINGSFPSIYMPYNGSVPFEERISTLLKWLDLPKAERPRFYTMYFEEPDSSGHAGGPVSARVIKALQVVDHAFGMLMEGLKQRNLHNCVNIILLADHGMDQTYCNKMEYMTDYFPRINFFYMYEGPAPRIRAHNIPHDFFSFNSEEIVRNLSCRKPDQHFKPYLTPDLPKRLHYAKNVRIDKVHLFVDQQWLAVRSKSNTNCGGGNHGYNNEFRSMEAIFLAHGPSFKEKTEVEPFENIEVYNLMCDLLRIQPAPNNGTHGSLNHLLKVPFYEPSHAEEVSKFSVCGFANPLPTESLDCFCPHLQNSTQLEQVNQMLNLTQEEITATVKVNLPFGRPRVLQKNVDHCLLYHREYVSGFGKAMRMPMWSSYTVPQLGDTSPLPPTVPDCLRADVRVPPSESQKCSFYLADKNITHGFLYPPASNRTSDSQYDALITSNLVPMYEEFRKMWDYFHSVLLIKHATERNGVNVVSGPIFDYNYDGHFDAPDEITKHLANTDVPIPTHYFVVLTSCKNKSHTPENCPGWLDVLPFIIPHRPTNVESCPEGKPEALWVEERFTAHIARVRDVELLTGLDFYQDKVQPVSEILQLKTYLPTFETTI

[8] = molecular target: T1, Ectonucleotide pyrophosphatase/phosphodiesterase family member 1 (Homo sapiens); experiment: Competitive inhibition of human NPP1 expressed in COS7 cells assessed as production of p-nitrophenol using pnp-TMP as the substrate preincubated at 25 to 100 uM for 3 mins before substrate addition measured after 15 mins by Dixon/Cornish Bowden method; assay type: cell-based; conditions: COS-7
In short: (§3)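 Crude protein extract from COS-7 cells transiently transfected with human NPP1 (sonicated, debris cleared at 300g), preincubated 3 min at 37 °C with inhibitor (0, 25, 50, 100 μM) in 1 mM CaCl2, 140 mM NaCl, 5 mM KCl, 50 mM Tris pH 8.5. pnp-TMP (25, 50, 100 μM) added; p-nitrophenol read at 410 nm after 15 min. Ki,app and inhibition type from Dixon and Cornish-Bowden plots, three independent experiments.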

[9] = molecular target: T7, Ectonucleotide pyrophosphatase/phosphodiesterase family member 1 (Homo sapiens, UniProt P22413); experiment: Mixed type inhibition of human NPP1 expressed in COS7 cells assessed as production of p-nitrophenol using pnp-TMP as the substrate preincubated for 3 mins before substrate addition measured after 15 mins by Dixon/Cornish Bowden method; assay type: cell-based, COS-7; conditions: read-out: Ki(app); in short: as §3
T7 sequence (P22413 whole entry): T1 sequence (whole entry)

SMILES | inhibition [1] [%] | inhibition [2] [%] | inhibition [3] [%] | inhibition [4] [%] | inhibition [5] [%] | inhibition [6] [%] | inhibition [7] [%] | inhibition [8] | Ki [9] [µM]
CSc1nc(N)c2ncn([C@@H]3O[C@H](COP(=O)(O)OP(=O)(O)CP(=O)(O)O)[C@@H](O)[C@H]3O)c2n1 | 66 | < 18 | < 18 | < 18 | < 18 |  |  |  | 
B[P@@](=O)(OC[C@H]1O[C@@H](n2cnc3c(N)nc(SC)nc32)[C@H](O)[C@@H]1O)OP(=O)(O)C(Cl)(Cl)P(=O)(O)O | 90 |  |  | 50 | 50 | 90 | 90 |  | 
B[P@](=O)(OC[C@H]1O[C@@H](n2cnc3c(N)nc(SC)nc32)[C@H](O)[C@@H]1O)OP(=O)(O)C(F)(F)P(=O)(O)O | 90 |  | 30 |  | 50 | 41 | 41 |  | 
B[P@](=O)(OC[C@H]1O[C@@H](n2cnc3c(N)ncnc32)[C@H](O)[C@@H]1O)OP(=O)(O)C(Cl)(Cl)P(=O)(O)O | 90 |  |  |  |  | 41 | 41 | Active | 28
B[P@@](=O)(OC[C@H]1O[C@@H](n2cnc3c(N)nc(SC)nc32)[C@H](O)[C@@H]1O)OP(=O)(O)CP(=O)(O)O | 80 | < 18 | < 18 | < 18 | < 18 |  |  |  | 
B[P@](=O)(OC[C@H]1O[C@@H](n2cnc3c(N)nc(SC)nc32)[C@H](O)[C@@H]1O)OP(=O)(O)C(Cl)(Cl)P(=O)(O)O | 90 |  |  |  |  | 41 | 41 |  | 
CSc1nc(N)c2ncn([C@@H]3O[C@H](COP(=O)(O)OP(=O)(O)C(F)(F)P(=O)(O)O)[C@@H](O)[C@H]3O)c2n1 | 90 |  |  |  |  | 41 | 41 | Active | 37

— ChEMBL document CHEMBL3085721, “Nonhydrolyzable ATP analogues as selective inhibitors of human NPP1: a combined computational/experimental study” (J Med Chem, 2013)
